Data taken from PubChem BioAssay AID504677 (The Scripps Research Institute Molecular Screening Center, 2011).
Active and inactive are the calls of the source.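 Rule for the calls: active = compounds with IC50 half-inhibiting concentration of 10 µM or lower; inactive = IC50 above 10 µM.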

System: E. coli V3065 expressing H. pylori AddAB, T4 phage, OD growth
Assay: H. pylori AddAB complex inhibitors in E. coli, late-stage follow-up, absorbance, E. coli V3065, T4 phage, powder samples (AID 504677)
In short: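 System: addAB+ E. coli strain V3065; Dosing: threefold dilution series from nominal top dose 118.6 µM; Schedule: 60 min pre-incubation, 18 h at 37 °C; Measured by: OD600 absorbance; Evaluation: IC50 from fitted % inhibition curve; Controls: ciprofloxacin wells as high control, DMSO wells as low control; Replicates: triplicate.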

Compound	IC50
Cc1cccnc1NC(=O)c1ccc([N+](=O)[O-])o1	19.6 µM (inactive)
O=C(Nc1ccc(N2CCOCC2)cc1)c1ccc([N+](=O)[O-])o1	11.8 µM (inactive)
O=C(NCc1cccnc1)c1ccc([N+](=O)[O-])o1	18.9 µM (inactive)
C=CCn1c(Sc2ncc([N+](=O)[O-])s2)n[nH]c1=O	14.8 µM (inactive)
Cc1ccc2nc(/C(C#N)=C\c3ccc([N+](=O)[O-])o3)[nH]c2c1	9.42 µM
NC(=O)c1ccsc1NC(=O)COC(=O)c1ccc([N+](=O)[O-])o1	5.83 µM
N#Cc1c(NC(=O)c2ccc([N+](=O)[O-])o2)sc2c1CCC2	17.8 µM (inactive)
O=C(Nc1ncccn1)c1ccc([N+](=O)[O-])o1	7.54 µM
O=C(Nc1cccc(NC(=O)c2ccccc2Cl)c1)c1ccc([N+](=O)[O-])o1	> 13.2 µM (inactive)
CC(=O)Nc1ccc2nc(NC(=O)c3ccc([N+](=O)[O-])o3)sc2c1	> 119 µM (inactive)
O=C(OCC(=O)c1cccs1)c1ccc([N+](=O)[O-])o1	53.3 µM (inactive)
CCn1cc(C(=O)O)c(=O)c2cnc(N3CCN(C(=S)Nc4ccccc4C(F)(F)F)CC3)nc21	35.5 µM (inactive)
